# What was measured:
# [1] = molecular target: Class 1 histone deacetylase (Homo sapiens, UniProt Q13547+O15379+Q92769+Q9BY41); assay: Inhibition of HDAC class 1 in human HT-29 cells using Boc-Lys-Ac as substrate incubated for 3 hrs by microplate reader assay; type: cell-based
# Histone deacetylase 9 = Histone deacetylase 9 (Homo sapiens, UniProt Q9UKV0); assay: Inhibition of recombinant human HDAC9 using fluorogenic substrate by fluorescence microplate reader assay
# In short: (§1)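 Recombinant human HDAC isoforms were tested at 9 inhibitor dilutions in commercial fluorogenic enzyme kits, per the manufacturer's protocol. For class IIa enzymes, deacetylation of a TFA-lysine substrate lets trypsin release a fluorophore, read on a microplate reader. IC50 came from a nonlinear fit of % HDAC activity inhibition against compound concentration.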
# Histone deacetylase 3 = Histone deacetylase 3 (Homo sapiens, UniProt O15379); assay: Inhibition of recombinant human HDAC3 using fluorogenic substrate by fluorescence microplate reader assay; in short: as §1
# Histone deacetylase 8 = molecular target: T1, Histone deacetylase 8 (Homo sapiens, UniProt Q9BY41); assay: Inhibition of recombinant human HDAC8 using fluorogenic substrate by fluorescence microplate reader assay; in short: as §1
# T1 sequence (Q9BY41 whole entry): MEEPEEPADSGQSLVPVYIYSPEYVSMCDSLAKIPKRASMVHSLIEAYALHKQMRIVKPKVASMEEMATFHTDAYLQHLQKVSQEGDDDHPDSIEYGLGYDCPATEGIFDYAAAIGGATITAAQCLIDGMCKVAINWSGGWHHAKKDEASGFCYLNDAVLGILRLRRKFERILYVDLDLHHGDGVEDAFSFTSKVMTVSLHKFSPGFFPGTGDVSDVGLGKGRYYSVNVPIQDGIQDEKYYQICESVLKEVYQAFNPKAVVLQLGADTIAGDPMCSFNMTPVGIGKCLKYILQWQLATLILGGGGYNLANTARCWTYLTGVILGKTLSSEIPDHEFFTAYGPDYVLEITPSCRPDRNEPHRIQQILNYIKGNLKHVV
# [2] = Inhibition of HDAC class 2a in human HT-29 cells using Boc-Lys-TFA as substrate incubated for 3 hrs by microplate reader assay; type: cell-based; settings: HT-29, 3 h
# [3] = molecular target: T2, Polyamine deacetylase HDAC10 (Homo sapiens, UniProt Q969S8); assay: Inhibition of recombinant human HDAC10 using fluorogenic substrate by fluorescence microplate reader assay; in short: as §1
# T2 sequence (Q969S8 whole entry): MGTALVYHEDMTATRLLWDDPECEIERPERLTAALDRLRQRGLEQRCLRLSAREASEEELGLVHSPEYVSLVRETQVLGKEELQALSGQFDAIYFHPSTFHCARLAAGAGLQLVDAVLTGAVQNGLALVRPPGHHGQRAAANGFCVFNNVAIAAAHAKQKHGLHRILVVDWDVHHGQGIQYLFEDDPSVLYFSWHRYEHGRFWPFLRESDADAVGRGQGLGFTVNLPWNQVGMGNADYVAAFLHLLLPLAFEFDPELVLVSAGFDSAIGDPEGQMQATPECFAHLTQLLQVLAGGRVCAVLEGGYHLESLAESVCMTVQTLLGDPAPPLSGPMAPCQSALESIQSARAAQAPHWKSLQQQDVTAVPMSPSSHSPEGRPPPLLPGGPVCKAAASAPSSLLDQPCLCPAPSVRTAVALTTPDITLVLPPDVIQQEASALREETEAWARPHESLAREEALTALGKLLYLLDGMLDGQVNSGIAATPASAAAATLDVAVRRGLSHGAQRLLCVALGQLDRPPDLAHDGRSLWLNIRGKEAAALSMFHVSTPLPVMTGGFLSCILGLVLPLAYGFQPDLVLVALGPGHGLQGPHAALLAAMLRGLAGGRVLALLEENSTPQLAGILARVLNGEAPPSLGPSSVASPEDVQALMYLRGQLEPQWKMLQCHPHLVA
# Histone deacetylase 2 = Histone deacetylase 2 (Homo sapiens, UniProt Q92769); assay: Inhibition of recombinant human HDAC2 using fluorogenic substrate by fluorescence microplate reader assay; in short: as §1
# Histone deacetylase 5 = Histone deacetylase 5 (Homo sapiens, UniProt Q9UQL6); assay: Inhibition of recombinant human HDAC5 using fluorogenic substrate by fluorescence microplate reader assay; in short: as §1
# [4] = Inhibition of HDAC class 2b in human HT-29 cells using Boc-Lys-Ac as substrate incubated for 3 hrs by microplate reader assay; type: cell-based; settings: HT-29, 3 h
# Histone deacetylase 4 = Histone deacetylase 4 (Homo sapiens, UniProt P56524); assay: Inhibition of recombinant human HDAC4 using fluorogenic substrate by fluorescence microplate reader assay; in short: as §1
# [5] = molecular target: T3, Protein deacetylase HDAC6 (Homo sapiens, UniProt Q9UBN7); assay: Inhibition of recombinant human HDAC6 using fluorogenic substrate by fluorescence microplate reader assay; in short: as §1
# T3 sequence (Q9UBN7 whole entry): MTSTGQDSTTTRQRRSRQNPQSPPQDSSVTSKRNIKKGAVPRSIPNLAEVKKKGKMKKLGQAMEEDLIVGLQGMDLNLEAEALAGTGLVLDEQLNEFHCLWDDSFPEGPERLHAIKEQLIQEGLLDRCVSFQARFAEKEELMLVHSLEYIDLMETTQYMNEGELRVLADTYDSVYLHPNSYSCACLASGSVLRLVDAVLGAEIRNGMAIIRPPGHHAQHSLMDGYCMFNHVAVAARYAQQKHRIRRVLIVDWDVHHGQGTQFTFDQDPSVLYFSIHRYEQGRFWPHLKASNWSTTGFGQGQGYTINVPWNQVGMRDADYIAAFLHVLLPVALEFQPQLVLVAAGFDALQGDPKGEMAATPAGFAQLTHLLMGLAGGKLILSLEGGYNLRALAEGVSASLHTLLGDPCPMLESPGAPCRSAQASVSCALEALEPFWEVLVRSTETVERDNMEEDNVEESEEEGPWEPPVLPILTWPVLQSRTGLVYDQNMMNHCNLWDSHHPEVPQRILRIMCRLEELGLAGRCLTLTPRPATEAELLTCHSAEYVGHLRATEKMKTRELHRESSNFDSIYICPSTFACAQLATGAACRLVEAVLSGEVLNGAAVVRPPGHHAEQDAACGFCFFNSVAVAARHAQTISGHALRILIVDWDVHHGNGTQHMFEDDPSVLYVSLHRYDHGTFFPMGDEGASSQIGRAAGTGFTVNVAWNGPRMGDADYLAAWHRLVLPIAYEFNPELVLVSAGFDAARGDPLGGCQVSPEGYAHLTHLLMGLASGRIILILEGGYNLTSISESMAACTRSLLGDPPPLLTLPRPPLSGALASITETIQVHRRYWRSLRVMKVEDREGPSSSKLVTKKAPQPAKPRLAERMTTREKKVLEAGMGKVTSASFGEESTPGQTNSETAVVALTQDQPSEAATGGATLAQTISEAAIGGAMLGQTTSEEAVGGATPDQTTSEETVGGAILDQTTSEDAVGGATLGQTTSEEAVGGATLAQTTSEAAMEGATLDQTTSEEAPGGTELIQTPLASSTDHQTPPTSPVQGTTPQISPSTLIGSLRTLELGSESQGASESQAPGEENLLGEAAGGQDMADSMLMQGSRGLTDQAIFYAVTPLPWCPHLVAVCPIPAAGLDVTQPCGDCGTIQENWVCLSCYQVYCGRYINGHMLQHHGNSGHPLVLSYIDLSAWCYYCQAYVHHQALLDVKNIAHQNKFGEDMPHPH
# Histone deacetylase 11 = molecular target: T4, Histone deacetylase 11 (Homo sapiens, UniProt Q96DB2); assay: Inhibition of recombinant human HDAC11 using fluorogenic substrate by fluorescence microplate reader assay; in short: as §1
# T4 sequence (Q96DB2 whole entry): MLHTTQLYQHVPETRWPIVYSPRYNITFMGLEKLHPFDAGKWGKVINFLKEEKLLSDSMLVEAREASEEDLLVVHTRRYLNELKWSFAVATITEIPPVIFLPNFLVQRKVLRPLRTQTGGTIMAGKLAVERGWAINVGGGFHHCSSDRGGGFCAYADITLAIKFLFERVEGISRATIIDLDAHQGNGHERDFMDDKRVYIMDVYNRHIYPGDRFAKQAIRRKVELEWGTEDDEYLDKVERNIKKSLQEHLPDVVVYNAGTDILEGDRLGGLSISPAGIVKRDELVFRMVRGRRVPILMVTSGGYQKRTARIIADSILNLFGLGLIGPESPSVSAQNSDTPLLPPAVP
# Histone deacetylase 1 = Histone deacetylase 1 (Homo sapiens, UniProt Q13547); assay: Inhibition of recombinant human HDAC1 using fluorogenic substrate by fluorescence microplate reader assay; in short: as §1
# Sequence of Histone deacetylase 1 (Q13547 whole entry): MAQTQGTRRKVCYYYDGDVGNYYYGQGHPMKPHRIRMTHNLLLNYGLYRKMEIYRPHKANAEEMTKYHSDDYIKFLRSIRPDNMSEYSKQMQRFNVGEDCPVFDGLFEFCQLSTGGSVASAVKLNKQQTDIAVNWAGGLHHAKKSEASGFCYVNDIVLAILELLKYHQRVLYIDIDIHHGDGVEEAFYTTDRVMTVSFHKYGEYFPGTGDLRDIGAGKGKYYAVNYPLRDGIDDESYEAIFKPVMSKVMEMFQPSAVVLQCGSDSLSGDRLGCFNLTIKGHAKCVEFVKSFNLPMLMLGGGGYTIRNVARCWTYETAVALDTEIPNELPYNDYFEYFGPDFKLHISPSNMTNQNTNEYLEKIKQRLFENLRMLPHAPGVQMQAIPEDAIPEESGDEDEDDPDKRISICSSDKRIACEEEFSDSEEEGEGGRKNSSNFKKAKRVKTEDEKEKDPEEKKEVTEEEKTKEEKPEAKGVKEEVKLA
# Sequence of Histone deacetylase 2 (Q92769 whole entry): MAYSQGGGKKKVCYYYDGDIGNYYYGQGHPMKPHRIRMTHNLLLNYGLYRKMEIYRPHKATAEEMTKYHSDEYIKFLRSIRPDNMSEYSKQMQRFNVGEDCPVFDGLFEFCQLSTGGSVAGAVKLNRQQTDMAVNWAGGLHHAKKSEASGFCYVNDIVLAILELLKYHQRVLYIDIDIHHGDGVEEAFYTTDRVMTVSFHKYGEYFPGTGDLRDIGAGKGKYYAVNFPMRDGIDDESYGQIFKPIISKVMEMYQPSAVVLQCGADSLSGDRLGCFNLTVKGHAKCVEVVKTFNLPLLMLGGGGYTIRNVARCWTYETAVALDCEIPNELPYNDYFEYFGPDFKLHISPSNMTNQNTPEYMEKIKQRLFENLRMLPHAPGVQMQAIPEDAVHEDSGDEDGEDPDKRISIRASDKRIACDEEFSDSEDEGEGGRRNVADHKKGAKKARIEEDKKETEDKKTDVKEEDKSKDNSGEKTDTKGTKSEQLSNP
# Sequence of Histone deacetylase 3 (O15379 whole entry): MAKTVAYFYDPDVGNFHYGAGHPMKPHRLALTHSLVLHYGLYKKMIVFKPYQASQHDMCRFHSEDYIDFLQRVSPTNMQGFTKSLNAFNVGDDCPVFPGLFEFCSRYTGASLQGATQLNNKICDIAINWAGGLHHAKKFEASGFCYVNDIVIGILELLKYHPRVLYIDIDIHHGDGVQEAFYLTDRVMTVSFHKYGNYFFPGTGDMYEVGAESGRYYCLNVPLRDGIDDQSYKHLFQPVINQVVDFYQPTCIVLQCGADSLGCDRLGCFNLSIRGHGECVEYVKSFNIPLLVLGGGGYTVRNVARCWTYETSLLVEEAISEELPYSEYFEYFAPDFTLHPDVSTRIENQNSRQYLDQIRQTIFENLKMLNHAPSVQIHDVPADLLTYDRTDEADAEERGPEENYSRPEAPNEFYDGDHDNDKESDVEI
# Sequence of Histone deacetylase 4 (P56524 whole entry): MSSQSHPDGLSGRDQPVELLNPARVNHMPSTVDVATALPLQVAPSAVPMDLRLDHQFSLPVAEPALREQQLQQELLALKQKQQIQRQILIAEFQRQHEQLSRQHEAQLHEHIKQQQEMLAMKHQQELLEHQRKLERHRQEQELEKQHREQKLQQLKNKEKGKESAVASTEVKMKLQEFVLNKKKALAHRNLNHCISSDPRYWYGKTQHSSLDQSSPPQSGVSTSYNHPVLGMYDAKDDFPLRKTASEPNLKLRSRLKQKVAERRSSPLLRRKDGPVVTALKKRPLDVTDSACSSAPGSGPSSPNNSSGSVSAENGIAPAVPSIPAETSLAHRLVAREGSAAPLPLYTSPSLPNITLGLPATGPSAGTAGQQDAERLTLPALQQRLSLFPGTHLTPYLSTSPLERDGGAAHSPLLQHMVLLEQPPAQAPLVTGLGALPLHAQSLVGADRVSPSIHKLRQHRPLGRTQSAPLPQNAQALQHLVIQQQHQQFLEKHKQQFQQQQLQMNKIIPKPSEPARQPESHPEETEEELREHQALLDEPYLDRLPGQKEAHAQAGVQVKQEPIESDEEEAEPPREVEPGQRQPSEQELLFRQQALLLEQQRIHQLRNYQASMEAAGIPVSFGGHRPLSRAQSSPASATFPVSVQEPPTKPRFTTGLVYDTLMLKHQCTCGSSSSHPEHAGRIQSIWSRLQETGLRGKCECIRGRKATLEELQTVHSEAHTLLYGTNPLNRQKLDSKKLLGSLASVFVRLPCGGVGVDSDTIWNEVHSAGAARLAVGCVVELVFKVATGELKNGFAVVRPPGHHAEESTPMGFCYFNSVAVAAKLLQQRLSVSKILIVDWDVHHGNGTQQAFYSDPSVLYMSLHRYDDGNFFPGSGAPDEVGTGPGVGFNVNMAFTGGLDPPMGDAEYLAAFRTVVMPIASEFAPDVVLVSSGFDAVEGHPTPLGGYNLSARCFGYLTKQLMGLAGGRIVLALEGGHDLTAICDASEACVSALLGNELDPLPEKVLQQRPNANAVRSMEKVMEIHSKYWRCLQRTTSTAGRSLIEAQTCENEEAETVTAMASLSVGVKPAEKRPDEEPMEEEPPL
# Sequence of Histone deacetylase 5 (Q9UQL6 whole entry): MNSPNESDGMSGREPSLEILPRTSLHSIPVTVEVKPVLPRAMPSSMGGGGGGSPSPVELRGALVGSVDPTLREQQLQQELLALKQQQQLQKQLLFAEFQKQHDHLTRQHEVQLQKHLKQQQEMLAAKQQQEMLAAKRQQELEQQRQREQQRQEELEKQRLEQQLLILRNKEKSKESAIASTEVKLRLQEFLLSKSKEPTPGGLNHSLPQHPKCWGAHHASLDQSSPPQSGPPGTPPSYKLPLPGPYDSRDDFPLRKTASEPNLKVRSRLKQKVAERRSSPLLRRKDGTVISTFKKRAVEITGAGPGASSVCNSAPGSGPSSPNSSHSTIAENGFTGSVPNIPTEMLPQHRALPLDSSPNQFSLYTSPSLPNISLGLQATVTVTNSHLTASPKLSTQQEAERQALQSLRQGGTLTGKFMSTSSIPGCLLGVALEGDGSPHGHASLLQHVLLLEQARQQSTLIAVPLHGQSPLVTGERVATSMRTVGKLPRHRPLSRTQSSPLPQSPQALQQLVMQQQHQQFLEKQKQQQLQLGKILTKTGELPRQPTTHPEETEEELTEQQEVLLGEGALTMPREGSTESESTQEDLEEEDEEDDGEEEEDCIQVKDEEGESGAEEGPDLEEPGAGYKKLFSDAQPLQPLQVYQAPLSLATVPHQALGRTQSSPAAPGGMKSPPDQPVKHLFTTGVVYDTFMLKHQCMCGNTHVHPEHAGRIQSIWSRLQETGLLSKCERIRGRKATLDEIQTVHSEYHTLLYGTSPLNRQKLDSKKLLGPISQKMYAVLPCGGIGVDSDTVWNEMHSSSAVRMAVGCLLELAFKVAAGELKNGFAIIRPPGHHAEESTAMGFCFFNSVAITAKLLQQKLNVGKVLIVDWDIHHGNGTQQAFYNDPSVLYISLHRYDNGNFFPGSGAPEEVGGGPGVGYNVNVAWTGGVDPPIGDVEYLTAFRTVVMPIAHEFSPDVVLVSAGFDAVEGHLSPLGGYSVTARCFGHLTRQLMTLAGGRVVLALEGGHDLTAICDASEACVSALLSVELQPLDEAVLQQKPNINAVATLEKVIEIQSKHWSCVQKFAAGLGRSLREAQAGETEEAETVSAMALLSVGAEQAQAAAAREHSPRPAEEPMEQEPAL
# Sequence of Histone deacetylase 9 (Q9UKV0 whole entry, canonical isoform): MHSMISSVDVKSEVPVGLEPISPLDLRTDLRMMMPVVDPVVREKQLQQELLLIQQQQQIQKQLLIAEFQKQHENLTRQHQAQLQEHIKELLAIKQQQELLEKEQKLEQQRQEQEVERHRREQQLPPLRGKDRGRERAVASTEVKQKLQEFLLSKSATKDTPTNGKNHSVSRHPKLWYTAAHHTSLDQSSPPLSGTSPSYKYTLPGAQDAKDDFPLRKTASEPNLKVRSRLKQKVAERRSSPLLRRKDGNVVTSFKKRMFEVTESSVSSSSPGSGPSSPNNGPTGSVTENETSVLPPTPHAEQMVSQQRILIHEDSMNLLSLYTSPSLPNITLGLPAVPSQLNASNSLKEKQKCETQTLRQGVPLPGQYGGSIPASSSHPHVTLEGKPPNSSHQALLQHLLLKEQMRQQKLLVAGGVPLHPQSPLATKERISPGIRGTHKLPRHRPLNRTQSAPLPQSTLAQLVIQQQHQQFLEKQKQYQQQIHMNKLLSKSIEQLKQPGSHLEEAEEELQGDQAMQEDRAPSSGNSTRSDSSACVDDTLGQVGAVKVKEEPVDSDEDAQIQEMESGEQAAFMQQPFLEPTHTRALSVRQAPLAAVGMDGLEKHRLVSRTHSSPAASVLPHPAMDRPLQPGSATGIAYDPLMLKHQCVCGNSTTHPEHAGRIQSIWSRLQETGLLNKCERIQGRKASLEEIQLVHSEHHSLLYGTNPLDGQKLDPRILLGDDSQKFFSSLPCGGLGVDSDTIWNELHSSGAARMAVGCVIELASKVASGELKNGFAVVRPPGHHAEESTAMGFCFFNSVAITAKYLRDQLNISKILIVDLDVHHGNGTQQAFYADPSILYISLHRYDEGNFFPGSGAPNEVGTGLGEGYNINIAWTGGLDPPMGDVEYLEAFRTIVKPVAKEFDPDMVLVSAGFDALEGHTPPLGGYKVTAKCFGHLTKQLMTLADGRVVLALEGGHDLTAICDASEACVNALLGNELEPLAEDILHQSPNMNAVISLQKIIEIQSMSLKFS
SMILES,IC50 [1] [nM],IC50 [2] [nM],IC50 [4] [nM],also measured
CC(C)(CNC(=O)c1ccc(-c2noc(C(F)(F)F)n2)cc1)c1coc(-c2ccccc2)n1,> 15000,> 5000,> 15000,
C[C@H](CN(C)Cc1ccccc1)NC(=O)c1ccc(-c2noc(C(F)(F)Cl)n2)cc1,> 2000,> 2000,> 2000,
C[C@@H](NC(=O)c1ccc(-c2noc(C(F)(F)F)n2)cc1)C(=O)NCc1ccccc1,> 15000,953,> 15000,
CN(Cc1ccccc1)C(=O)C(C)(C)CNC(=O)c1cccc(-c2noc(C(F)(F)F)n2)c1,> 50000,> 50000,> 50000,
C[C@H](CN(C)Cc1ccccc1)NC(=O)c1cccc(-c2noc(C(F)(F)F)n2)c1,> 50000,> 50000,> 50000,
COC[C@@H](NC(=O)c1ccc(-c2noc(C(F)(F)F)n2)nc1)C(=O)NCc1ccccc1,> 15000,1710,> 15000,
CN(Cc1ccccc1)C(=O)CCNC(=O)c1cccc(-c2noc(C(F)(F)F)n2)c1,> 50000,> 50000,> 50000,
C[C@H](CN(C)Cc1ccccc1)NC(=O)c1ccc(-c2noc(C(F)(F)Br)n2)cc1,> 5000,> 5000,> 5000,

# Now from value to compound, other results behind:
IC50 [1] [nM],IC50 [2] [nM],IC50 [4] [nM],SMILES,also measured
> 15000,46,> 15000,C[C@H](CN(C)Cc1ccccc1)NC(=O)c1ccc(-c2noc(C(F)(F)F)n2)cc1,IC50 (Histone deacetylase 9): 0.9 nM; IC50 (Histone deacetylase 3): > 600 nM; IC50 (Histone deacetylase 8): > 600 nM; IC50 [3]: > 600 nM; IC50 (Histone deacetylase 2): > 600 nM; IC50 (Histone deacetylase 5): 1.2 nM; IC50 (Histone deacetylase 4): 0.08 nM; IC50 [5]: > 600 nM; IC50 (Histone deacetylase 11): > 600 nM; IC50 (Histone deacetylase 1): > 600 nM
> 15000,59,> 15000,C[C@H](CN(C)Cc1ccc(F)cc1)NC(=O)c1ccc(-c2noc(C(F)(F)F)n2)cc1,
> 15000,233,> 15000,COC[C@@H](NC(=O)c1ccc(-c2noc(C(F)(F)F)n2)cc1)C(=O)NCc1ccc(F)cc1,
> 50000,147,> 50000,C[C@H](CN(C)Cc1ccccc1)NC(=O)c1ccc(-c2noc(C(F)(F)F)n2)nc1,
> 15000,537,> 15000,COC[C@@H](NC(=O)c1ccc(-c2noc(C(F)(F)F)n2)cc1)C(=O)NCc1ccccc1,
> 15000,768,> 15000,CC(C)(CNC(=O)c1ccc(-c2noc(C(F)(F)F)n2)cc1)C(=O)NCc1ccccc1,
> 50000,395,> 50000,CC(CN(C)Cc1ccccc1)NC(=O)c1ccc(-c2noc(C(F)(F)F)n2)cc1 (stereo unspecified),
> 15000,905,> 15000,CN(Cc1ccccc1)C(=O)CCNC(=O)c1ccc(-c2noc(C(F)(F)F)n2)cc1,
> 15000,933,> 15000,CN(Cc1ccccc1)C(=O)C(C)(C)CNC(=O)c1ccc(-c2noc(C(F)(F)F)n2)cc1,
